Test results as given in ChEMBL document CHEMBL1126626, “Synthesis and pharmacological evaluation of (nitrooxy)alkyl apovincaminates” (1993).

Assays:
Canis familiaris [1] = assay: Effect on femoral blood flow (FBF) was studied, after intra arterial administration in anesthetized dogs relative to vinpocetine; format: functional, Canis lupus familiaris
In short: (§1)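 Compounds were given intraarterially to anesthetized dogs. Dose-response curves were built from peak response values. Potency was expressed as a ratio to vinpocetine, set at 1.0.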

Canis familiaris [2] = assay: Effect on vertebral blood flow (VBF) was studied, after intra arterial administration in anesthetized dogs relative to vinpocetine; format: functional, Canis lupus familiaris; in short: as §1

| SMILES | Potency ratio (Canis familiaris [1]) | Potency ratio (Canis familiaris [2]) |
| --- | --- | --- |
| CC[C@@]12C=C(C(=O)OCCO[N+](=O)[O-])n3c4c(c5ccc(Br)cc53)CCN(CCC1)[C@H]42 | 0.36 | 0.58 |
| CC[C@@]12C=C(C(=O)OCCCCCCCCCCO[N+](=O)[O-])n3c4c(c5ccccc53)CCN(CCC1)[C@H]42 | 0.16 | 0.48 |
| CC[C@@]12C=C(C(=O)OCCCCCCO[N+](=O)[O-])n3c4c(c5ccccc53)CCN(CCC1)[C@H]42 | 0.84 | 0.99 |
| CC[C@@]12C=C(C(=O)OCCCCCO[N+](=O)[O-])n3c4c(c5ccccc53)CCN(CCC1)[C@H]42 | 1.07 | 1.09 |
| CC[C@@]12C=C(C(=O)OCCCO[N+](=O)[O-])n3c4c(c5ccccc53)CCN(CCC1)[C@H]42 | 1.91 | 1.85 |
| CC[C@@]12C=C(C(=O)OCCCCCCCCCCCO[N+](=O)[O-])n3c4c(c5ccccc53)CCN(CCC1)[C@H]42 | 0.38 | 0.33 |
| CC[C@@]12C=C(C(=O)OCCCCCCCCCO[N+](=O)[O-])n3c4c(c5ccccc53)CCN(CCC1)[C@H]42 | 0.15 | 0.33 |
| CC[C@@]12C=C(C(=O)OCCO[N+](=O)[O-])n3c4c(c5ccccc53)CCN(CCC1)[C@H]42 | 4.72 | 3.83 |
| CC[C@@]12C=C(C(=O)OCCCCCCCO[N+](=O)[O-])n3c4c(c5ccccc53)CCN(CCC1)[C@H]42 | 0.67 | 0.82 |
| CC[C@@]12C=C(C(=O)OCCCCO[N+](=O)[O-])n3c4c(c5ccccc53)CCN(CCC1)[C@H]42 | 1.63 | 1.25 |
| CC[C@@]12C=C(C(=O)OCCCCCCCCO[N+](=O)[O-])n3c4c(c5ccccc53)CCN(CCC1)[C@H]42 | 0.34 | 0.35 |
| CC[C@]12CCCN3CCc4c(n(c5cc(Br)ccc45)[C@@](O)(C(=O)OC)C1)[C@@H]32 [BROVINCAMINE] | 0.28 | 0.17 |
| CCOC(=O)C1=C[C@]2(CC)CCCN3CCc4c(n1c1ccccc41)[C@@H]32 [VINPOCETINE] | 1 | 1 |
